Calls of active or inactive are those of the source. No cut-off for these calls is given here.
Experiments:
Staphylococcus aureus [1] = experiment: Antibacterial activity against methicillin-resistant Staphylococcus aureus isolate M4 after 16 to 20 hrs by broth microdilution method; assay type: functional
How it was run: (§1)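 CLSI broth microdilution in cation-adjusted Mueller-Hinton broth. A 4-6 h culture was diluted to about 10⁶ CFU/mL and mixed 1:1 with twofold compound dilutions (256–0.5 µg/mL before mixing) prepared from aqueous stocks. Plates were incubated at 37 °C for 16-20 h. Each concentration was tested in duplicate, and the experiment was repeated at least twice.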

Enterobacteriaceae [2] = experiment: Antibacterial activity against NDM-1-producing Enterobacteriaceae after 16 to 20 hrs by broth microdilution method; assay type: functional
How it was run: (§2)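 Broth microdilution per CLSI in cation-adjusted Mueller-Hinton broth; 4-6 h cultures (~10⁸ CFU/mL) diluted to ~10⁶ CFU/mL and mixed 1:1 with twofold dilutions of water-dissolved compound (256 to 0.5 µg/mL). Incubated 16-20 h at 37 °C; MIC read visually. Each concentration run in duplicate, whole experiment repeated at least twice. MRSA, KPC and NDM-1 strains were clinical isolates.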

Staphylococcus aureus [3] = experiment: Antibacterial activity against Staphylococcus aureus ATCC 29213 after 16 to 20 hrs by broth microdilution method; assay type: functional; how it was run: as §1
Klebsiella pneumoniae [4] = experiment: Antibacterial activity against carbapenemase-producing Klebsiella pneumoniae isolate K1 after 16 to 20 hrs by broth microdilution method; assay type: functional; how it was run: as §2
Klebsiella pneumoniae [5] = experiment: Antibacterial activity against carbapenemase-producing Klebsiella pneumoniae isolate K10 after 16 to 20 hrs by broth microdilution method; assay type: functional; how it was run: as §2
Staphylococcus aureus [6] = experiment: Bactericidal activity against methicillin-resistant Staphylococcus aureus after 20 to 24 hrs in presence of 50% blood by broth microdilution method; assay type: functional, organism-based
How it was run: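 MRSA at 10⁵ CFU/mL in 50% Mueller-Hinton broth plus 50% sheep serum, plasma or defibrinated whole blood. Serum and plasma were separated by centrifugation at 3,500 rpm for 10 min. Aqueous compound dilutions (512–4 µg/mL before mixing) were combined 1:3 with the suspension and incubated 20-24 h at 37 °C. Wells were plated on Mueller-Hinton agar for a further 20-24 h; MBC was taken as no colonies.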

Enterobacteriaceae [7] = experiment: Antibacterial activity against NDM-1-producing Enterobacteriaceae isolate N10 after 16 to 20 hrs by broth microdilution method; assay type: functional; how it was run: as §2
Enterobacteriaceae [8] = experiment: Antibacterial activity against NDM-1-producing Enterobacteriaceae isolate N3 after 16 to 20 hrs by broth microdilution method; assay type: functional; how it was run: as §2
Enterobacteriaceae [9] = experiment: Antibacterial activity against NDM-1-producing Enterobacteriaceae isolate N7 after 16 to 20 hrs by broth microdilution method; assay type: functional; how it was run: as §2
Enterobacteriaceae [10] = experiment: Antibacterial activity against NDM-1-producing Enterobacteriaceae isolate N9 after 16 to 20 hrs by broth microdilution method; assay type: functional; how it was run: as §2
Salmonella enterica = experiment: Antibacterial activity against Salmonella enterica after 16 to 20 hrs by broth microdilution method; assay type: functional; how it was run: as §2
Staphylococcus aureus [11] = experiment: Bactericidal activity against methicillin-resistant Staphylococcus aureus after 20 to 24 hrs by broth microdilution method; assay type: functional
How it was run: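 For MBC, 20 µL from wells of the broth microdilution MIC plate showing little or no turbidity was plated on agar and incubated 20-24 h at 37 °C. MBC was the lowest concentration giving no colonies.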

Escherichia coli [12] = experiment: Induction of inner membrane permeabilization in Escherichia coli ATCC 25922 at 20 ug/ml measured every 2 mins for 12 mins by propidium iodide staining based fluorescence assay; assay type: functional, organism-based
How it was run: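 Mid-log cells (~10^8 CFU/mL) pre-incubated with propidium iodide (10 µM, 50 µL), 30 min for S. aureus and 40 min for E. coli. Fluorescence (ex 535/em 617 nm) read for 8 min, then compound added to 20 µg/mL final and monitored every 2 min for 12 min. Water-treated control.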

Staphylococcus aureus [13] = experiment: Bactericidal activity against Staphylococcus aureus after 20 to 24 hrs using compounds preincubated with 50% plasma for 3 to 6 hrs by broth microdilution method
Klebsiella pneumoniae [14] = experiment: Antibacterial activity against carbapenemase-producing Klebsiella pneumoniae isolate K6 after 16 to 20 hrs by broth microdilution method; assay type: functional; how it was run: as §2
Staphylococcus aureus [15] = experiment: Induction of cytoplasmic membrane depolarization in Staphylococcus aureus ATCC 29213 at 20 ug/ml measured every 2 mins for 12 mins by diSC35 staining based fluorescence assay; assay type: functional, organism-based
How it was run: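 Mid-log cells (4–6 h) pelleted, washed and resuspended (~10^8 CFU/mL) in PBS for S. aureus, or in 5 mM HEPES, 5 mM glucose and 100 mM KCl (1:1:1) for E. coli. Preloaded with diSC35 (10 µM, 50 µL), 30 min for S. aureus and 40 min plus EDTA (200 µM, 50 µL) for E. coli. Baseline read 8 min (ex 622/em 670 nm), then compound added to 20 µg/mL final and read every 2 min for 12 min. Water control.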

Klebsiella pneumoniae [16] = experiment: Antibacterial activity against carbapenemase-producing Klebsiella pneumoniae isolate K5 after 16 to 20 hrs by broth microdilution method; assay type: functional; how it was run: as §2
Staphylococcus aureus [17] = experiment: Antibacterial activity against methicillin-resistant Staphylococcus aureus isolate M8 after 16 to 20 hrs by broth microdilution method; assay type: functional; how it was run: as §1
Enterobacteriaceae [18] = experiment: Antibacterial activity against NDM-1-producing Enterobacteriaceae isolate N6 after 16 to 20 hrs by broth microdilution method; assay type: functional; how it was run: as §2
HeLa [19] = experiment: Cytotoxicity against human HeLa cells assessed as altered morphology at 1 to 2 times MIC after 24 hrs by optical microscopic method; assay type: cell-based
How it was run: (§3)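 HeLa cells kept in DMEM with 10% FBS at 37 °C and 5% CO2, seeded in 12-well plates and left to adhere overnight. Cells then exposed 24 h to 1, 2, 4, 8 and 16 µg/mL, with 0.1% Triton X-100 as positive control and untreated wells as negative control. Cells washed with PBS, imaged for morphology, and stained 15 min at 37 °C with 2 µM calcein AM plus 4.5 µM PI for live/dead fluorescence.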

HeLa [20] = experiment: Cytotoxicity against human HeLa cells at 1 to 2 times MIC after 24 hrs by calcein AM/propidium iodide staining based fluorescence microscopic method; assay type: cell-based; how it was run: as §3
Escherichia coli [21] = experiment: Antibiofilm activity against Escherichia coli ATCC 25922 assessed as bacterial cell viability in biofilm at 64 ug/ml after 24 hrs (reference value: 25.9 log10CFU/ml); assay type: functional
How it was run: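 Mid-log cells at ~10⁵ CFU/mL grown stationary in 96-well plates (S. aureus in MHB for 24 h; E. coli in M9 with 0.02% casamino acids and 0.5% glycerol for 72 h). After washing, biofilms exposed 24 h at 37 °C to 2-128 µg/mL; detached with trypsin-EDTA, serially plated, viability given as log10 CFU/well against an untreated control.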

Staphylococcus aureus [22] = experiment: Antibiofilm activity against Staphylococcus aureus ATCC 29213 after 24 hrs by crystal violet staining method; assay type: functional
How it was run: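 MBIC: twofold dilutions in MHB inoculated with 1:1000-diluted exponential-phase culture (10⁸ CFU/mL), 24 h at 37 °C. Wells rinsed, stained 10 min with 0.1% crystal violet, dye dissolved in ethanol, OD540 read; MBIC80 taken from dose–response versus untreated wells.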

Escherichia coli [23] = experiment: Antibiofilm activity against Escherichia coli ATCC 25922 after 24 hrs by turbidity method; assay type: functional
How it was run: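 MBEC: biofilms grown 24 h at 37 °C from 1:1000-diluted exponential-phase culture; planktonic cells removed, twofold dilutions in fresh medium added for 24 h at 37 °C, then fresh medium alone for 24 h recovery. MBEC is the lowest concentration with no visible turbidity.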

SMILES	MIC (Staphylococcus aureus [1]) [µg/mL]	MIC (Enterobacteriaceae [2]) [µg/mL]	MIC (Staphylococcus aureus [3]) [µg/mL]	MIC (Klebsiella pneumoniae [4]) [µg/mL]	MIC (Klebsiella pneumoniae [5]) [µg/mL]	Activity (Staphylococcus aureus [6])	MIC (Enterobacteriaceae [7]) [µg/mL]	MIC (Enterobacteriaceae [8]) [µg/mL]	MIC (Enterobacteriaceae [9]) [µg/mL]	MIC (Enterobacteriaceae [10]) [µg/mL]	MIC (Salmonella enterica) [µg/mL]	MBC (Staphylococcus aureus [11]) [µg/mL]	Activity (Escherichia coli [12])	MBC (Staphylococcus aureus [13]) [µg/mL]	MIC (Klebsiella pneumoniae [14]) [µg/mL]	Activity (Staphylococcus aureus [15])	MIC (Klebsiella pneumoniae [16]) [µg/mL]	MIC (Staphylococcus aureus [17]) [µg/mL]	MIC (Enterobacteriaceae [18]) [µg/mL]	Activity (HeLa [19])	other results
CCCCCCCCN(CCCCCCCC)C(=O)[C@@H](N)CCCCN.Cl.Cl	1	4	2	2	2	inactive	8	8	8	8	4	4 to 8	Active	16	2	Active	2	1	4		
CCCCCCCCCCN(CCCCCCCCCC)C(=O)[C@@H](N)CCCCN.Cl.Cl	2	4	4	4	4	inactive	4	4	4	4	2	4 to 8	Active	16	4	Active	4	1	4		
CCCCCCCCN(CCCCCCCC)C(=O)[C@@H](N)CCCN=C(N)N.Cl.Cl.Cl	1	4	1	8	4	inactive	8	8	4	8	8	4 to 8	Active	16	8	Active	8	1	4		
CCCCCCCCCCN(CCCCCCCCCC)C(=O)[C@@H](N)CCCN=C(N)N.Cl.Cl.Cl	2	4	2	4	4	inactive	8	4	4	8	4	4 to 8	Active	16	4	Active	4	2	4		
CCCCCCCCCN(CCCCCCCCC)C(=O)[C@@H](N)CCCN=C(N)N.Cl.Cl.Cl	1	4	1	4	4	inactive	4	4	2	4	4	4 to 8	Active	16	4	Active	4	2	4	Non-Toxic	Activity (HeLa [20]): Non-Toxic
CCCCCCCCCN(CCCCCCCCC)C(=O)[C@@H](N)CCCCN.Cl.Cl	2	2	1	2	2	inactive	4	2	2	4	2	4 to 8	Active	16	2	Active	2	1	2	Non-Toxic	Activity (Escherichia coli [21]): 0.3 log10CFU; MBIC80 (Staphylococcus aureus [22]): 18 µg/mL; MBIC90 (Staphylococcus aureus [22]): 26.9 µg/mL; MBEC (Escherichia coli [23]): 128 µg/mL; Activity (HeLa [20]): Non-Toxic

Source: ChEMBL document CHEMBL4130549, “Synthesis and bioactivities study of new antibacterial peptide mimics: The dialkyl cationic amphiphiles” (Eur J Med Chem, 2018)
